Data set [1] in a line: Chemical stability at pH 4 incubated for 2 hrs. It is filed as physicochemical. Particulars: buffer, pH 4, 2 h. In outline:
(§1)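 Compound was held in aqueous buffer at the stated pH for 2 h at 37 °C.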

Data set [2] can be described thus: Chemical stability at pH 10 incubated for 2 hrs. It is filed as physicochemical. The conditions noted are these: buffer, pH 10, 2 h. The procedure, abridged: as §1
Data set [3] concerns the target T1, Monoglyceride lipase (Homo sapiens, UniProt Q99685).
T1 sequence (Q99685 whole entry): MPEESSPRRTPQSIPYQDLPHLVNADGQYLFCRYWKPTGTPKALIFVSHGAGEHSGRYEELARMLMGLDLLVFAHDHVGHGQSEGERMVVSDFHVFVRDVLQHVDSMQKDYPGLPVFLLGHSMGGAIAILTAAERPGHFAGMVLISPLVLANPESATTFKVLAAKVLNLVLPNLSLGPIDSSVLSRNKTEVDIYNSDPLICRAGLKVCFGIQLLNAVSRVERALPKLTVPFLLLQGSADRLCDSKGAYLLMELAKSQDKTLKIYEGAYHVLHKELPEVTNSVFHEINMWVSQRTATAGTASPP
Nature of the data set: Binding affinity to human MAGL assessed as equilibrium dissociation constant by SPR analysis. The procedure, abridged: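 Human or rat MAGL was immobilized by amine coupling without ethanolamine quenching. Runs were done at 18 °C in 10 mM HEPES, 150 mM NaCl, 0.05% P20, 50 µM EDTA, pH 7.4, with 1% DMSO. Single-cycle kinetics used five concentrations, top 1 µM in 2-fold steps, at 30 µL/min, giving kon, koff and Kd.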
For orientation: In SPR one partner is held on a chip, and binding of the other changes the refractive index at the surface.

Data set [4] can be described thus: Clearance in mouse microsomes. In kind it is ADME, Microsome.
The nature of data set [5]: Clearance in mouse hepatocytes assessed per 10 million cells. It is filed as ADME, cell-based, Hepatocyte. The conditions noted are these: read-out: CLH.
Data set [6] can be described thus: Volume of distribution at steady state in Wistar rat at 1 mg/kg, iv measured upto 24 hrs by LC-MS/MS analysis. It is filed as ADME, organism-based. Particulars: in vivo, read-out: Vdss. In outline:
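Male Wistar rats (N = 3) received a single 1 mg/kg i.v. dose as a solution in NMP/0.9% NaCl (30:70, 2 mL/kg). Blood was drawn at 0.083, 0.25, 0.5, 1, 2, 4, 7 and 24 h onto K2EDTA, and plasma was separated by centrifugation at 3000g for 15 min at 4 °C. Concentrations were measured by LC-MS/MS, and Vss was derived by noncompartmental analysis.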

The nature of data set [7]: Tmax in Wistar rat at 10 mg/kg, ip measured […] by LC-MS/MS analysis. It is filed as ADME, organism-based. The conditions noted are these: in vivo. In outline: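 Male Wistar rats, single dose. i.v. in NMP/0.9% NaCl 30:70; p.o. and i.p. in NMP/HPMC/diisooctyl sulfosuccinate 10:90; 3 per i.v./p.o. group, 6 i.p. K2EDTA plasma sampled 0.083–7 h, plus 24 h for i.v./p.o.; brain and CSF at 1, 2, 7 h (i.p. only). LC-MS/MS, noncompartmental analysis.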

Data set [8] can be described thus: AUClast in Wistar rat at 10 mg/kg, ip measured upto 24 hrs by LC-MS/MS analysis. It is filed as ADME, organism-based. The conditions noted are these: in vivo.
For data set [9], the target named is CYP3A4 (Homo sapiens, UniProt P08684). Nature of the data set: Inhibition of CYP3A4 (unknown origin) at 10 uM relative to control. In kind it is ADME.
The nature of data set [10]: Phototoxicity in mouse 3T3 cells. In kind it is toxicity, cell-based. Particulars: nih3t3.
A short description of data set [11]: Average drug concentration in mouse plasma at 10 mg/kg, ip measured after 4 hrs. It is filed as ADME, organism-based. Particulars: in vivo. The procedure, abridged: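 Mice received 3, 10 or 30 mg/kg i.p. The compound was dissolved in DMSO/Tween 80 (1:1) and diluted with 8 parts saline (NaCl/DMSO/TW80 80/10/10). Plasma was taken 4 h after injection and average concentrations reported.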

Data set [12] can be described thus: Drug concentration in mouse CSF at 3 mg/kg, ip measured after 4 hrs. In kind it is ADME, organism-based, Cerebrospinal fluid. Particulars: read-out: Ct.
The nature of data set [13]: Drug concentration in mouse CSF at 30 mg/kg, ip measured after 8 hrs. In kind it is ADME, organism-based, Cerebrospinal fluid. The conditions noted are these: read-out: Ct.
Data set [14] can be described thus: Inhibition of Cynomolgus monkey MAGL using native substrate by Rapidfire MS assay.
The target of data set [15] is T2, Monoacylglycerol lipase ABHD6 (Mus musculus) (UniProt Q8R2Y0).
T2 sequence (whole entry): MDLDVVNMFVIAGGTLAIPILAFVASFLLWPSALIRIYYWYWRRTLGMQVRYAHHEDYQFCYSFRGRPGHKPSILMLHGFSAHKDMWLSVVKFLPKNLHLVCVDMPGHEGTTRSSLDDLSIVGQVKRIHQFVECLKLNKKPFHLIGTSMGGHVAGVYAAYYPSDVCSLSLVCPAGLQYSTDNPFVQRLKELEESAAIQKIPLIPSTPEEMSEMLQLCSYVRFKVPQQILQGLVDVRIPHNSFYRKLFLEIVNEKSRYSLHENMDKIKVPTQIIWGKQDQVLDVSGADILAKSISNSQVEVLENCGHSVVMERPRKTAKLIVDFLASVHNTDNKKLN
Nature of the data set: Inhibition of ABHD6 in mouse brain lysates at 10 uM by ABPP assay. In kind it is subcellular. In outline: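 Gel-based activity-based protein profiling of hydrolases, with the inhibitor at 10 µM.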

In data set [16] the test system is Mus musculus. Nature of the data set: Upregulation of brain 2-AG level in mouse at 30 mg/kg, ip measured after 8 to 24 hrs. In kind it is functional, organism-based. The conditions noted are these: time 8-24 hrs. The procedure, abridged: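 Male-unspecified mice received a single i.p. dose of 30 mg/kg. The vehicle was NaCl/DMSO/TW80 (80/10/10): the drug was dissolved in equal parts DMSO and TW80, then diluted with 8 parts normal saline. Brain 2-AG levels were followed over 24 h after dosing and measured by LC/MS in brain extracts.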

The target in data set [17] is T3, Monoglyceride lipase (Mus musculus) (UniProt O35678).
T3 sequence (whole entry): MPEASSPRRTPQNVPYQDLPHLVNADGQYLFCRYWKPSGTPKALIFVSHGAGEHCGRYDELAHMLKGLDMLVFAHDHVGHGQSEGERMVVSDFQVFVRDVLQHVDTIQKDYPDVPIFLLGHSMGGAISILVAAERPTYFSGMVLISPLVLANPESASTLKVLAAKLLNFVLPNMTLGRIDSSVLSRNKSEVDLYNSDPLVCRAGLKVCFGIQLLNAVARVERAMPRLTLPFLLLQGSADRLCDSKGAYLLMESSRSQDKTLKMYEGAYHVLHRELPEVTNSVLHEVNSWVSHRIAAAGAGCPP
Nature of the data set: In vivo receptor occupancy at MAGL receptor in mouse at 30 mg/kg, ip measured after 24 hrs. It is filed as functional, organism-based. The procedure, abridged: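 Mice dosed 30 mg/kg i.p. in NaCl/DMSO/TW80 (80/10/10). Brain proteome was prepared at set time points over 24 h and MAGL occupancy read by activity-based protein profiling.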

Data set [18] concerns Mus musculus. The data set is described as follows: Antiinflammatory activity in LPS-induced CD-1 mouse neuroinflammation model assessed as decrease in peripheral tissue IL-1beta mRNA expression at 30 mg/kg, ip measured after 6 hrs by qRT-PCR analysis. In kind it is functional, organism-based. In outline: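 CD-1 mice were dosed with NaCl + vehicle, LPS (5 mg/kg) + vehicle, or LPS + inhibitor at 30 mg/kg i.p. (vehicle NaCl/DMSO/Tween 80, 80/10/10). They were sacrificed 6 h post-compound. LCN2 and IL1b mRNA in peripheral tissue were measured by droplet digital qRT-PCR.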
For orientation: In qPCR the cycle at which signal appears reflects the starting amount.

The source made the active and inactive calls. The rule behind the calls is not given here.

Broadly, the Kd is a measure of binding affinity in units of concentration. What is called microsomal CLint is a measure of how fast metabolising enzymes remove a compound, apart from limits set by blood flow. By Tmax is commonly meant the time from dosing to the highest level. Broadly, the AUC(0-t) is exposure summed from dosing to a finite time, without extrapolation to infinity. The term inhibition denotes the change of the read-out against control, counted positive when it falls. In general, IC50 refers to the concentration needed to halve the response being measured.

CYP3A4, sequence (P08684 whole entry): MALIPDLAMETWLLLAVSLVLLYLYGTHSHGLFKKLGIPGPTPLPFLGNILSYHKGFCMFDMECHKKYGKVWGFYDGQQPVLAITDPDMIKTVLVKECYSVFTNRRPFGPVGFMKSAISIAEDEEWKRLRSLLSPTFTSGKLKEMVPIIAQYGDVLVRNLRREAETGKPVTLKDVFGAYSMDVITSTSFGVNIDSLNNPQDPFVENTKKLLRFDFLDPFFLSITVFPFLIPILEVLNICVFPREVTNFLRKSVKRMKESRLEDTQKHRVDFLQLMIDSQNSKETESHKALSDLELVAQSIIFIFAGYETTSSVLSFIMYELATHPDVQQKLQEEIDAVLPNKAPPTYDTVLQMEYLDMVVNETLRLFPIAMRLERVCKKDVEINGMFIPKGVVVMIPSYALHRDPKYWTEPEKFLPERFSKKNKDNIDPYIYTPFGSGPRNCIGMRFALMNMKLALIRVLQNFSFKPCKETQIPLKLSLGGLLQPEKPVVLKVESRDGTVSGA

In the case of `O=C1CO[C@H]2CCN(C(=O)N3CCC(Cc4ccc(C(F)(F)F)cc4)CC3)C[C@H]2N1` [listing 1 of 2 here], the Stability entry in data set [1] and in [2] was “Stable” each time. Moreover, the Kd in data set [3] was determined as 45 nM. The molecule further displayed a microsomal CLint in [4] of less than 10 µL/min/mg. In addition, the hepatocyte CLint in data set [5] came to 8.9 µL/min/1e6 cells. In [6], the Vd was 1.3 L/kg. For the same molecule, in [7], the Tmax was determined as 15 min. In data set [8], this molecule registered an AUC(0-t) at 24 h of 40200 ng·h/mL. Besides, the inhibition at 10 µM in data set [9] is -195%. Further, the Activity entry in data set [10] is recorded as “Non-Toxic”. For the same molecule, the Cave in data set [11] was 7496 nM. Moreover, the concentration at 4 h in [12] amounted to 31.2 nM. Also, the concentration at 8 h in data set [13] was 346 nM. This molecule registered an IC50 in data set [14] of 16 nM.
As for `O=C1CO[C@H]2CCN(C(=O)N3CCC(Cc4ccc(C(F)(F)F)cc4)CC3)C[C@H]2N1` [listing 2 of 2 here], the inhibition entry in [15] was “inactive”. Besides, the outcome in data set [16] and in [18] was inactive. Also, the Activity in data set [17] was 5%.

The record behind these values is ChEMBL document CHEMBL6127097, “Structure-Guided Discovery of cis-Hexahydro-pyrido-oxazinones as Reversible, Drug-like Monoacylglycerol Lipase Inhibitors” (J Med Chem, 2024).
